Results from ChEMBL document CHEMBL1165950, “Design and synthesis of new potent anticancer pyrazoles with high FLT3 kinase inhibitory selectivity” (Bioorg Med Chem, 2010).

Legend:
Format in all cases: functional
NCI-H226 = assay: Cytotoxicity against human NCI-H226 cells assessed as cell growth at 10 uM; conditions: read-out: Activity
In short: (§1)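 NCI-60 screen: cells grown in RPMI 1640 with 5% FBS and 2 mM L-glutamine, plated at 5000–40,000 cells/well according to doubling time, and preincubated 24 h at 37 °C, 5% CO2. The single 10 µM dose (DMSO stock) was added, then incubated 48 h. Cells were TCA-fixed and stained with 0.4% SRB, read at 515 nm, and growth % calculated against time-zero and control plates.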

SR = assay: Cytotoxicity against human SR cells assessed as cell growth at 10 uM; conditions: read-out: Activity; in short: as §1
OVCAR-8 = assay: Cytotoxicity against human OVCAR8 cells assessed as cell growth at 10 uM; conditions: read-out: Activity; in short: as §1
SF-539 = assay: Cytotoxicity against human SF539 cells assessed as cell growth at 10 uM; conditions: read-out: Activity; in short: as §1
NCI/ADR-RES = assay: Cytotoxicity against human NCI/ADR-RES cells assessed as cell growth at 10 uM; conditions: read-out: Activity; in short: as §1
A549 = assay: Cytotoxicity against human A549 cells assessed as cell growth at 10 uM; conditions: read-out: Activity
In short: (§2)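 Single-dose NCI-60 screen at 10 µM. Cells were grown in RPMI 1640 with 5% FBS and 2 mM L-glutamine, then treated for 48 h at 37 °C. Protein was measured by SRB staining with absorbance at 515 nm. Percentage growth was recorded, and inhibition percentage was calculated as 100 minus growth percentage.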

KM12 = assay: Cytotoxicity against human KM12 cells assessed as cell growth at 10 uM; conditions: read-out: Activity; in short: as §1
HOP-62 = assay: Cytotoxicity against human HOP62 cells assessed as cell growth at 10 uM; conditions: read-out: Activity; in short: as §2
NCI-H23 = assay: Cytotoxicity against human NCI-H23 cells assessed as cell growth at 10 uM; conditions: read-out: Activity; in short: as §1
HCT-15 = assay: Cytotoxicity against human HCT15 cells assessed as cell growth at 10 uM; conditions: read-out: Activity; in short: as §2
[1] = Growth inhibition of human NCI60 cells at 10 uM after 48 hrs by sulforhodamine B assay relative to control; conditions: NCI60, 48 h, read-out: GI
In short: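 Single-dose NCI screen at 10 µM across the 60-line panel, 48 h exposure at 37 °C after a 24 h preincubation. Adherent cells were fixed with cold TCA and stained with 0.4% SRB, and absorbance was read at 515 nm. Inhibition % was taken as 100 minus growth %, and the mean across all lines was reported.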

CAKI-1 = assay: Cytotoxicity against human Caki1 cells assessed as cell growth at 10 uM; conditions: read-out: Activity; in short: as §2
OVCAR-5 = assay: Cytotoxicity against human OVCAR5 cells assessed as cell growth at 10 uM; conditions: read-out: Activity; in short: as §1
[2] = Cytotoxicity against human […] cells assessed as cell growth at 10 uM; conditions: read-out: Activity; in short: as §1
COLO 205 = assay: Cytotoxicity against human COLO205 cells assessed as cell growth at 10 uM; conditions: read-out: Activity; in short: as §2
RXF 393 = assay: Cytotoxicity against human RXF393 cells assessed as cell growth at 10 uM; conditions: read-out: Activity; in short: as §1
UACC-257 = assay: Cytotoxicity against human UACC257 cells assessed as cell growth at 10 uM; conditions: read-out: Activity; in short: as §1
SF-295 = assay: Cytotoxicity against human SF295 cells assessed as cell growth at 10 uM; conditions: read-out: Activity; in short: as §1
SK-MEL-28 = assay: Cytotoxicity against human SK-MEL-28 cells assessed as cell growth at 10 uM; conditions: read-out: Activity; in short: as §1
CCRF-CEM = assay: Cytotoxicity against human CCRF-CEM cells assessed as cell growth at 10 uM; conditions: read-out: Activity; in short: as §2
A498 = assay: Cytotoxicity against human A498 cells assessed as cell growth at 10 uM; conditions: read-out: Activity; in short: as §2
HL-60(TB) = assay: Cytotoxicity against human HL-60(TB) cells assessed as cell growth at 10 uM; conditions: read-out: Activity
In short: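 NCI 60-cell panel screen at a single concentration of 10 µM. Cells are grown in RPMI 1640 with 5% FBS and 2 mM L-glutamine and read by SRB protein staining at 515 nm. Percent growth is measured relative to time-zero and untreated controls; inhibition % is 100 minus growth %.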

ACHN = assay: Cytotoxicity against human ACHN cells assessed as cell growth at 10 uM; conditions: read-out: Activity; in short: as §2
MDA-MB-468 = assay: Cytotoxicity against human MDA-MB-468 cells assessed as cell growth at 10 uM; conditions: read-out: Activity; in short: as §1
HCT-116 = assay: Cytotoxicity against human HCT116 cells assessed as cell growth at 10 uM; conditions: read-out: Activity; in short: as §2
K562 = assay: Cytotoxicity against human K562 cells assessed as cell growth at 10 uM; conditions: read-out: Activity; in short: as §2
SW-620 = assay: Cytotoxicity against human SW620 cells assessed as cell growth at 10 uM; conditions: read-out: Activity; in short: as §1
T47D = assay: Cytotoxicity against human T47D cells assessed as cell growth at 10 uM; conditions: read-out: Activity; in short: as §1
SF-268 = assay: Cytotoxicity against human SF268 cells assessed as cell growth at 10 uM; conditions: read-out: Activity; in short: as §1
EKVX = assay: Cytotoxicity against human EKVX cells assessed as cell growth at 10 uM; conditions: read-out: Activity; in short: as §2
SNB-19 = assay: Cytotoxicity against human SNB19 cells assessed as cell growth at 10 uM; conditions: read-out: Activity; in short: as §1
NCI-H322M = assay: Cytotoxicity against human NCI-H322M cells assessed as cell growth at 10 uM; conditions: read-out: Activity; in short: as §1
LOX IMVI = assay: Cytotoxicity against human LOXIMVI cells assessed as cell growth at 10 uM; conditions: read-out: Activity; in short: as §1
SK-MEL-2 = assay: Cytotoxicity against human SK-MEL-2 cells assessed as cell growth at 10 uM; conditions: read-out: Activity; in short: as §1
NCI-H522 = assay: Cytotoxicity against human NCI-H522 cells assessed as cell growth at 10 uM; conditions: read-out: Activity; in short: as §1
UACC-62 = assay: Cytotoxicity against human UACC62 cells assessed as cell growth at 10 uM; conditions: read-out: Activity; in short: as §1
DU-145 = assay: Cytotoxicity against human DU145 cells assessed as cell growth at 10 uM; conditions: read-out: Activity; in short: as §2
786-0 = assay: Cytotoxicity against human 786-0 cells assessed as cell growth at 10 uM; conditions: read-out: Activity; in short: as §2
SK-MEL-5 = assay: Cytotoxicity against human SK-MEL-5 cells assessed as cell growth at 10 uM; conditions: read-out: Activity; in short: as §1
MDA-MB-435 = assay: Cytotoxicity against human MDA-MB-435 cells assessed as cell growth at 10 uM; conditions: read-out: Activity; in short: as §1
[3] = Cytotoxicity against human Hs 578T cells assessed as cell growth at 10 uM; conditions: read-out: Activity; in short: as §2
UO-31 = assay: Cytotoxicity against human UO31 cells assessed as cell growth at 10 uM; conditions: read-out: Activity; in short: as §1
MDA-MB-231 = assay: Cytotoxicity against human MDA-MB-231 cells assessed as cell growth at 10 uM; conditions: read-out: Activity; in short: as §1
PC-3 = assay: Cytotoxicity against human PC3 cells assessed as cell growth at 10 uM; conditions: read-out: Activity; in short: as §1
NCI-H460 = assay: Cytotoxicity against human NCI-H460 cells assessed as cell growth at 10 uM; conditions: read-out: Activity; in short: as §1
HCC 2998 = assay: Cytotoxicity against human HCC2998 cells assessed as cell growth at 10 uM; conditions: read-out: Activity; in short: as §2
BT-549 = assay: Cytotoxicity against human BT549 cells assessed as cell growth at 10 uM; conditions: read-out: Activity; in short: as §2
SNB-75 = assay: Cytotoxicity against human SNB75 cells assessed as cell growth at 10 uM; conditions: read-out: Activity; in short: as §1
OVCAR-4 = assay: Cytotoxicity against human OVCAR4 cells assessed as cell growth at 10 uM; conditions: read-out: Activity; in short: as §1
TK-10 = assay: Cytotoxicity against human TK10 cells assessed as cell growth at 10 uM; conditions: read-out: Activity; in short: as §1
HT-29 = assay: Cytotoxicity against human HT-29 cells assessed as cell growth at 10 uM; conditions: read-out: Activity; in short: as §2
OVCAR-3 = assay: Cytotoxicity against human OVCAR-3 cells assessed as cell growth at 10 uM; conditions: read-out: Activity; in short: as §1
U-251 = assay: Cytotoxicity against human U251 cells assessed as cell growth at 10 uM; conditions: read-out: Activity; in short: as §1
SN12C = assay: Cytotoxicity against human SN12C cells assessed as cell growth at 10 uM; conditions: read-out: Activity; in short: as §1
IGROV-1 = assay: Cytotoxicity against human IGROV1 cells assessed as cell growth at 10 uM; conditions: read-out: Activity; in short: as §2
MCF7 = assay: Cytotoxicity against human MCF7 cells assessed as cell growth at 10 uM; conditions: read-out: Activity; in short: as §1
MOLT-4 = assay: Cytotoxicity against human MOLT4 cells assessed as cell growth at 10 uM; conditions: read-out: Activity; in short: as §1
M14 = assay: Cytotoxicity against human M14 cells assessed as cell growth at 10 uM; conditions: read-out: Activity; in short: as §1
SK-OV-3 = assay: Cytotoxicity against human SKOV3 cells assessed as cell growth at 10 uM; conditions: read-out: Activity; in short: as §1
Malme-3M = assay: Cytotoxicity against human MALME-3M cells assessed as cell growth at 10 uM; conditions: read-out: Activity; in short: as §1
HOP-92 = assay: Cytotoxicity against human HOP92 cells assessed as cell growth at 10 uM; conditions: read-out: Activity; in short: as §2

Structure (SMILES): COc1cc(C)cc(-c2nn(CC#N)cc2-c2ccnc(-c3cccc(NC(C)=O)c3)c2)c1
- growth at 10 µM (NCI-H226): 93.1%
- growth at 10 µM (SR): 80.9%
- growth at 10 µM (OVCAR-8): 88%
- growth at 10 µM (SF-539): 84.5%
- growth at 10 µM (NCI/ADR-RES): 87.3%
- growth at 10 µM (A549): 86.7%
- growth at 10 µM (KM12): 109%
- growth at 10 µM (HOP-62): 98.5%
- growth at 10 µM (NCI-H23): 95.3%
- growth at 10 µM (HCT-15): 94.5%
- inhibition of growth at 10 µM [1]: 1.18%
- growth at 10 µM (CAKI-1): 77.3%
- growth at 10 µM (OVCAR-5): 91.6%
- growth at 10 µM [2]: 73.9%
- growth at 10 µM (COLO 205): 93.5%
- growth at 10 µM (RXF 393): 81.5%
- growth at 10 µM (UACC-257): 89.7%
- growth at 10 µM (SF-295): 102%
- growth at 10 µM (SK-MEL-28): 104%
- growth at 10 µM (CCRF-CEM): 83.9%
- growth at 10 µM (A498): 74.2%
- growth at 10 µM (HL-60(TB)): 74.9%
- growth at 10 µM (ACHN): 88%
- growth at 10 µM (MDA-MB-468): 82.8%
- growth at 10 µM (HCT-116): 96.4%
- growth at 10 µM (K562): 86.4%
- growth at 10 µM (SW-620): 104%
- growth at 10 µM (T47D): 79.3%
- growth at 10 µM (SF-268): 97.3%
- growth at 10 µM (EKVX): 101%
- growth at 10 µM (SNB-19): 89.6%
- growth at 10 µM (NCI-H322M): 96.9%
- growth at 10 µM (LOX IMVI): 97.5%
- growth at 10 µM (SK-MEL-2): 92.1%
- growth at 10 µM (NCI-H522): 82.5%
- growth at 10 µM (UACC-62): 81.7%
- growth at 10 µM (DU-145): 105%
- growth at 10 µM (786-0): 84%
- growth at 10 µM (SK-MEL-5): 36.9%
- growth at 10 µM (MDA-MB-435): 99.6%
- growth at 10 µM [3]: 99%
- growth at 10 µM (UO-31): 63.6%
- growth at 10 µM (MDA-MB-231): 86.5%
- growth at 10 µM (PC-3): 85.8%
- growth at 10 µM (NCI-H460): 107%
- growth at 10 µM (HCC 2998): 101%
- growth at 10 µM (BT-549): 79.1%
- growth at 10 µM (SNB-75): 72.4%
- growth at 10 µM (OVCAR-4): 99.7%
- growth at 10 µM (TK-10): 87.1%
- growth at 10 µM (HT-29): 99.4%
- growth at 10 µM (OVCAR-3): 109%
- growth at 10 µM (U-251): 94.3%
- growth at 10 µM (SN12C): 83%
- growth at 10 µM (IGROV-1): 98.4%
- growth at 10 µM (MCF7): 85%
- growth at 10 µM (MOLT-4): 82.8%
- growth at 10 µM (M14): 96.3%
- growth at 10 µM (SK-OV-3): 93.3%
- growth at 10 µM (Malme-3M): 108%
- growth at 10 µM (HOP-92): 79.6%
